Screens deposited in PubChem by several laboratories.
ROMK mod: modulates human ROMK potassium channel activity | B-score at 10 µM | 2% of 130,000 active | AID 1918 | P48048 | Tet-inducible ROMK, thallium flux fluorescence; actives lie on both sides;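 active = signal ratio slope over the read window, or its plate-corrected B-score, at least 3 SD from the plate mean, either direction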;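 note: B-score of the F/F0 ratio slope over 7 to 12 s after thallium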
Target sequence (P48048 whole entry, looked up): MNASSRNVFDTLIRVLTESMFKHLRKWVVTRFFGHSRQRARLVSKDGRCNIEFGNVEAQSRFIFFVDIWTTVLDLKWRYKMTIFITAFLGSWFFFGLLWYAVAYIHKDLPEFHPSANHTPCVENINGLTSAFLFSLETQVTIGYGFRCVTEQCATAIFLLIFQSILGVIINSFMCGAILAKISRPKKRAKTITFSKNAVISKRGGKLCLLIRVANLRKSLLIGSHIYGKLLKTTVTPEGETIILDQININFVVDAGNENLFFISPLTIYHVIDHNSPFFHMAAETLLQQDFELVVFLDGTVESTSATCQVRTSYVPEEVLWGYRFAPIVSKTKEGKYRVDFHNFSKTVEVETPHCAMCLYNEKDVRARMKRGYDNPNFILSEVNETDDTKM
WT yeast gro inh: growth inhibition of WT yeast, mitochondrial fusion screen; mitochondrial fusion phenotypic screen, WT strain; inhibition, % at 10 µM; 2.1% of 190,000 active; AID 1362; in the data active = inhibition above about 58%; tested in S. cerevisiae
Cl transport mod: modulates chloride dependent transport by human KCC2; Q9H2X9; KCC2 cells, thallium flux FluoZin-2 fluorescence; B-score of Tl+ flux slope (higher = more flux/activation; lower = inhibition) at 10 µM; 2.2% of 190,000 active; AID 1456;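 active = thallium flux slope and its plate-corrected score both differing from the plate sample mean at a set confidence after two filtering rounds, in either direction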;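 note: slope of fluorescence scaled to starting intensity during 10 to 20 s after thallium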
p47phox inh: inhibitors of human p47phox binding; p47phox/p22phox peptide binding, fluorescence polarization, 2 h; inhibition, % at 24.7 µM; 0.53% of 220,000 active;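 active = inhibition above about 30%, limit read from the data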
Target sequence (P14598 whole entry, looked up): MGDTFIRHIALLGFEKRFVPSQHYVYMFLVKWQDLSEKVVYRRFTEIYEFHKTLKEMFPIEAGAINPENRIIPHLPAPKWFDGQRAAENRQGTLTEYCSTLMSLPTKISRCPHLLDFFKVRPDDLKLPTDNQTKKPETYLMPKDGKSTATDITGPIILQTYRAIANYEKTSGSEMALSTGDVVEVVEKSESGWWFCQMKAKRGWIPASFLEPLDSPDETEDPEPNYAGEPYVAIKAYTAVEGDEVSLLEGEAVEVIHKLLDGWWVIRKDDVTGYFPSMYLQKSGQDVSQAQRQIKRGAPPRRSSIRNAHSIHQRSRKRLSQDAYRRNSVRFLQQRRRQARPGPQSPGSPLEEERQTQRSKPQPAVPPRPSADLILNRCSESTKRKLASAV
RBBP9 inhibitor: inhibitors of human serine hydrolase RBBP9; O75884; recombinant RBBP9, FP-Rh probe fluorescence polarization; inhibition, % at 7.94 µM; 0.2% of 220,000 active; AID 1515;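 active = inhibition above the campaign mean of all tested compounds plus 3 SD, cut at about 14% in these data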
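Controls: DMSO-treated enzyme wells and wells lacking RBBP9 | Material: RBBP9 protein | Technique: Fluorescence polarization | Replication: Single well per compound, no replicates | Buffer or medium: Tris-NaCl-Pluronic buffer, pH 8.0 | Timing: 30 min compound preincubation, 45 min probe labeling, 25 °C | Read-out basis: Percent inhibition from mP, scaled between DMSO and no-protein wells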
14-3-3 Bad inh: disrupts binding of bovine 14-3-3 zeta to phospho-Bad peptide. P63103. TR-FRET 14-3-3zeta/Dy647-pBad peptide displacement, 1 h. inhibition, % at 21.7 µM. 0.71% of 220,000 active;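 active = inhibition above about 70%, limit read from the data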
KCC2 sec1: KCC2 (human) modulation, secondary assay. shares compounds with Cl transport mod. HEK293-KCC2, thallium flux, FluoZin2 fluorescence; active compounds read high. normalised thallium flux (F/F0 slope) at 10 µM. 15% of 3,700 active. AID 1713;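 active = thallium flux slope above the same plate's solvent-only control mean plus 3 SD; inconclusive = the two replicate wells disagree; inactive = no significant difference from solvent-only control wells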
KCC2 bumet counter: bumetanide-insensitive thallium flux in KCC2 cells with ouabain, counter-screen; shares compounds with Cl transport mod; HEK293-KCC2 + bumetanide/ouabain, thallium flux FluoZin2; active compounds read high; normalized thallium flux at 10 µM; 49% of 3,700 active; AID 1714;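 active = thallium entry rate above the same plate's blocked-transporter control wells by more than 3 SD; inconclusive = the two repeat wells disagree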;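 note: raw slope of fluorescence over initial fluorescence between 10 and 20 s after thallium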
KCC2 sec2: KCC2 (human) modulation, second secondary assay; HEK293-KCC2, thallium flux FluoZin2 fluorescence; actives lie on both sides; F/F0 rise rate, 10–20 s post-thallium; 23% of 3,700 active; shares compounds with Cl transport mod; AID 1715; normalized thallium flux at 10 µM;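 active = thallium flux slope more than 3 SD above or below the plate's solvent-only control mean, mostly below; inconclusive = the two repeat wells disagreed; inactive = no significant shift from solvent-only controls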
HEK counter1: parental HEK flux effect, counter-screen | shares compounds with Cl transport mod | HEK293 parental cells, thallium flux FluoZin2, ouabain; baseline-ratio fluorescence slope, 10–20 s after thallium | thallium flux rate (normalised fluorescence) at 10 µM | 46% of 3,700 active;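 active = thallium flux rate significantly above the same plate's solvent-only control wells, beyond their mean plus 3 SD; inconclusive = the two replicate wells gave conflicting results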
KCC2 ouabain: KCC2 (human) modulation, ouabain retest | shares compounds with Cl transport mod | HEK293-KCC2, thallium flux FluoZin2 fluorescence; bidirectional: low = inhibitor, high = activator | raw Tl+ flux slope (below DMSO = inhibition, above = activation) at 10 µM | 48% of 3,700 active | AID 1717;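 active = thallium flux slope beyond 3 SD from same-plate DMSO control mean in most replicates, usually higher, sometimes lower; inconclusive = repeat tests gave conflicting results; inactive = no significant difference from controls in most replicates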;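 note: slope of initial-normalized fluorescence between seconds 10 and 20 after thallium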
HEK293 Tl flux2: counter-screen for KCC2 modulators: effect in parental HEK293 cells; 33% of 3,700 active; AID 1718; shares compounds with Cl transport mod; thallium flux slope at 10 µM; thallium flux FluoZin-2 fluorescence slope;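 active = thallium flux slope above the same plate's solvent-control mean plus 3 SD in both duplicate wells; inconclusive = duplicate wells that disagreed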;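 note: run without ouabain in cells lacking the KCC2 cotransporter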
Numbers stand for hits; . = inactive; ? = inconclusive; / = no result shown. Shown are actives, neighbours in structure and some others; about 5.8% of the full set was active somewhere.

SMILES | ROMK mod | WT yeast gro inh | Cl transport mod | p47phox inh | RBBP9 inhibitor | 14-3-3 Bad inh | KCC2 sec1 | KCC2 bumet counter | KCC2 sec2 | HEK counter1 | KCC2 ouabain | HEK293 Tl flux2
CCN(CC)S(=O)(=O)c1ccc2c(c1)c(=O)c(C(=O)NCc1ccco1)cn2C | . | . | . | . | . | . | / | / | / | / | / | /
Cc1ccccc1C(=O)Nc1nncs1 | / | . | . | . | . | . | / | / | / | / | / | /
Cn1nc(C(=O)N2CCN(S(=O)(=O)/C=C/c3ccccc3)CC2)c2ccccc2c1=O | / | . | . | . | . | . | / | / | / | / | / | /
CC(=O)n1cc(N(C(=O)CCl)c2ccc([N+](=O)[O-])cc2)c2ccccc21 | / | / | . | . | . | . | / | / | / | / | / | /
C=CCN1C(=O)C(CC(=O)O)SC1=Nc1ccc(C)cc1 (stereo not drawn) | . | . | / | . | . | . | / | / | / | / | / | /
Cc1cc2ccccn2c1C(=O)c1nc(N2CCOCC2)ncc1Cl | / | . | -3.8 | . | . | . | . | ? | 0.026 | . | 0.017 | .
O=C(c1cc(COc2ccc(F)cc2Cl)on1)N1CCCC(OCc2cccnc2)C1 (stereo not drawn) | . | . | / | . | . | . | . | . | . | . | 0.014 | ?
CC(=O)Nc1nnc(SCc2ccc(F)cc2)s1 | / | . | . | . | . | . | / | / | / | / | / | /
COC(CNC(=O)C1CCCN(S(=O)(=O)c2c(C)noc2/C=C/c2cccs2)C1)OC (stereo not drawn) | . | . | . | . | . | . | / | / | / | / | / | /
O=C(NC(=S)Nc1ccccc1N1CCCCC1)c1ccccc1 | . | 67 | 12 | . | . | . | . | 0.023 | . | 0.011 | 0.028 | ?
CCC(=O)NNC(=S)NC(=O)c1ccc(C)cc1 | . | . | 7.6 | . | . | . | ? | 0.02 | . | 0.013 | . | ?
O=C(NC(=S)Nc1nc2ccc(F)cc2s1)c1ccco1 | . | . | 41 | . | . | . | ? | 0.13 | 0.097 | 0.092 | 0.11 | 0.089
O=[N+]([O-])c1ccc(-c2cn(-c3ccccc3F)c(=S)[nH]2)cc1 | . | . | 5.78 | . | . | . | . | 0.0117 | . | 0.0089 | ? | 0.0106
Cc1csc(N(C)C(=O)CSc2nnc(COc3cccc4ccccc34)o2)n1 | / | . | / | . | . | . | . | . | . | . | 0.0152 | .
CCCNC(=S)N1CCC(NC(=O)Nc2ccc(C)cc2)CC1 | . | . | . | . | . | . | / | / | / | / | / | /
O=C(c1ccc(-c2ccccc2)cc1)C1CCCN(Cc2ccncc2)C1 (stereo not drawn) | . | . | -4.1 | . | . | . | . | . | 0.025 | . | ? | .
Cc1ccc(-c2csc(N/N=C/c3ccco3)n2)cc1 | / | . | . | . | . | . | / | / | / | / | / | /
CCCOc1ccc(C(=O)NNC(=S)NC(=O)c2cc(-c3ccc(Cl)cc3)nc3ccccc23)cc1 | . | . | . | . | . | . | / | / | / | / | / | /
N#C/C(=C\c1ccccc1)c1ccccn1 | . | . | . | . | . | . | / | / | / | / | / | /
O=C(NCCc1ccccc1)C(=O)Nc1ccc([N+](=O)[O-])cc1 | . | . | . | . | . | . | / | / | / | / | / | /
CC(=O)N1CCCc2cc(S(=O)(=O)N(C)Cc3ccccc3)ccc21 | / | . | -4 | . | . | . | . | . | . | . | ? | .
O=C(NCCSCc1ccccc1)c1cc(S(=O)(=O)N2CCOCC2)ccc1F | / | . | -3.8 | . | . | . | . | . | 0.026 | . | ? | .
COCc1cc(C)nc(OCC(=O)N/N=C/c2ccc(-c3cc([N+](=O)[O-])ccc3Cl)o2)c1C#N | . | . | 6.8 | . | . | . | . | 0.015 | . | 0.024 | 0.027 | 0.021
Cn1cnnc1Sc1ccc(/C=C(\CCC(=O)O)c2nc3ccccc3s2)cc1[N+](=O)[O-] | . | . | -6.8 | . | . | . | . | . | 0.025 | 0.0059 | 0.014 | .
CC1CCCCC12NC(=S)N(c1ccccc1)N2 (stereo not drawn) | . | / | 8.1 | . | . | . | ? | 0.022 | . | 0.016 | . | 0.012
SMILES | ROMK mod | WT yeast gro inh | Cl transport mod | p47phox inh | RBBP9 inhibitor | 14-3-3 Bad inh | KCC2 sec1 | KCC2 bumet counter | KCC2 sec2 | HEK counter1 | KCC2 ouabain | HEK293 Tl flux2
CCCCCCCC(=O)NNC(=O)c1c(O)c2ccccc2n(CCC)c1=O | / | . | / | . | . | . | / | / | / | / | / | /
CCCCSc1nnc(-c2ccc(OC)cc2)n1C | . | . | -5 | . | . | . | . | . | . | . | . | .
CCC1=NN2C(=N)/C(=C\c3cccn3-c3c(C)cccc3C)C(=O)N=C2S1 | . | . | 9.04 | . | . | . | ? | 0.0282 | . | 0.0324 | 0.0297 | 0.0146
Cc1cccc(C)c1N1CCN(C(=O)Cn2cncn2)CC1 | . | . | . | . | . | . | / | / | / | / | / | /
CCCn1c(-c2ccncc2)n[nH]c1=S | / | . | / | . | . | . | / | / | / | / | / | /
Cc1cccc(-c2n[nH]c(=S)n2/N=C/c2cccs2)c1 | . | / | 41 | . | . | . | 0.019 | 0.08 | . | 0.054 | 0.054 | 0.016
N#Cc1nc(-c2cccs2)oc1N1CCN(Cc2ccccc2)CC1 | . | . | / | . | . | . | . | ? | 0.023 | . | . | .
Cc1nc(CN(C)Cc2nc(Cc3ccccc3Cl)no2)cs1 | . | . | . | . | . | . | / | / | / | / | / | /
CCn1c(SCC(=O)Nc2ccccc2OC)nc(O)cc1=O | . | / | . | . | . | . | / | / | / | / | / | /
O=S(=O)(NCc1csc(-c2cccs2)n1)c1cccc(C(F)(F)F)c1 | / | / | -5.4 | . | . | . | ? | . | 0.019 | 0.0058 | 0.01 | ?
S=C(Sc1ccc(Cl)cc1)Sc1ccc(Cl)cc1 | . | / | . | . | . | . | / | / | / | / | / | /
CCN(CC)CCCn1c(=S)[nH]c2ccccc2c1=O | / | . | . | . | . | . | / | / | / | / | / | /
O=C(O)c1ccc(N2CC3CC(C2)c2cccc(=O)n2C3)c(NS(=O)(=O)c2cccc(C(F)(F)F)c2)c1 (stereo not drawn) | . | . | . | . | . | . | / | / | / | / | / | /
Cc1nc2c(Br)c3nc(C(F)(F)F)[nH]c3c(Br)c2[nH]1 | / | . | -7.61 | . | . | . | . | . | . | . | . | .
O=c1c2ccc(Cl)cc2[nH]c(=S)n1Cc1cccnc1 | / | . | 3.6 | . | . | . | 0.013 | 0.03 | . | 0.015 | . | 0.011
